Source: ChEMBL document CHEMBL3244407, “Synthesis of spiro[tetralin-2,2'-pyrrolidine] and spiro[indan-2,2'-pyrrolidine] derivatives as potential analgesics” (J Med Chem, 1978)
Calls of active or inactive are those of the source. No cut-off for these calls is given here.

Key:
[1] = tested on: Mus musculus; assay: Analgesic activity in mouse assessed as inhibition of acetic acid-induced writhing response at 100 mg/kg, po administered 30 mins prior to acetic acid-challenge relative to control; type: functional
How it was run: (§1)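 Mice in groups, dosed orally with vehicle or compound; 30 min later given dilute acetic acid ip (0.4 mL, 0.25%). Total squirming movements counted.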

[2] = tested on: Mus musculus; assay: Antidepressant activity in mouse assessed as reversal of reserpine-induced hypothermia measured as cumulative temperature rise at 30 mg/kg administered 17 hrs post reserpine-challenge; type: functional
How it was run: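 Groups of six mice pretreated with reserpine 2 mg/kg sc; compound given 17 h later. Gastric temperature read just before dosing (t0) and at 2, 4 and 6 h. Cumulative rise T = (t2 + t4 + t6) − 3t0, averaged per group, in °C.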

[3] = species: Mus musculus; assay: Effect on CNS activity in mouse by maximal electroshock test; type: functional, organism-based; settings: Central nervous system
[4] = species: Mus musculus; assay: Effect on CNS activity in mouse by maximal metrazole shock test; type: functional, organism-based; settings: Central nervous system
[5] = species: Mus musculus; assay: Effect on locomotor activity in mouse; type: functional, organism-based
[6] = species: Mus musculus; assay: Neurotoxicity in mouse by stationary rod test; type: toxicity, organism-based; settings: in vivo
[7] = tested on: Mus musculus; assay: Analgesic activity in mouse assessed as inhibition of acetic acid-induced writhing response at 30 mg/kg, po administered 30 mins prior to acetic acid-challenge relative to control; type: functional; how it was run: as §1
[8] = species: Mus musculus; assay: animal or person; type: functional; settings: route oral
[9] = species: Mus musculus; assay: Analgesic activity in mouse by hot-plate test; type: functional

SMILES | inhibition in vivo at 100 mg/kg [1] [%] | T [2] [°C] | Activity [3] | Activity [4] | Activity [5] | Activity [6] | inhibition in vivo at 30 mg/kg [7] [%] | inhibition in vivo at 10 mg/kg [8] [%] | ED50 [9] [mg/kg]
CN1CCCC12Cc1ccccc1C2.Cl | 50 | 5.1 | inactive | inactive | inactive | Non-toxic |  |  | 
Br.CN1CCCC12CCc1cc(O)ccc1C2 (stereo not given) |  | 0.7 | inactive | inactive | inactive | Non-toxic | 75 |  | 
COc1ccc2c(c1)CCC1(CCCN1)C2.Cl (stereo not given) |  | 0.2 | inactive | inactive | inactive | Non-toxic | 50 |  | 
Br.COc1ccc2c(c1)CCC1(CCCN1C)C2 (stereo not given) |  | 1.2 | inactive | inactive | inactive | Non-toxic | 75 |  | 
Cl.c1ccc2c(c1)CCC1(CCCN1)C2 (stereo not given) |  | 4.5 | inactive | inactive | inactive | Non-toxic |  | 100 | 7.1
Br.Oc1ccc2c(c1)CCC1(CCCN1)C2 (stereo not given) |  | 0.7 | inactive | inactive | inactive | Non-toxic | 0 |  | 
CN1CC[C@]23c4c5ccc(O)c4O[C@H]2[C@@H](O)C=C[C@H]3[C@H]1C5.Cl [MORPHINE HYDROCHLORIDE] |  | 0.3 |  |  |  |  |  | 100 | 
CN(C)CCCN1c2ccccc2CCc2ccccc21 [IMIPRAMINE] |  | 8 |  |  |  |  | 50 |  | 
Cl.c1ccc2c(c1)CC1(CCCN1)C2 |  | 5.1 | inactive | inactive | inactive | Non-toxic |  | 50 | > 30
CN1CCCC12CCc1ccccc1C2.Cl (stereo not given) |  | 2.7 | inactive | inactive | inactive | Non-toxic |  | 100 | 7.4
